ChEMBL document CHEMBL1143122, “Novel analogs of D-e-MAPP and B13. Part 1: synthesis and evaluation as potential anticancer agents” (Bioorg Med Chem, 2008)

Experiments:
[1] = tested on: UO-31; assay: Antiproliferative activity against human UO31 cells after 48 hrs; assay type: functional; details: UO-31, 48 h
Summary of the method: (§1)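 NCI 60-cell-line screen. Lines grown in RPMI 1640 with 5% fetal bovine serum and 2 mM L-glutamine, plated at 5,000–40,000 cells/well according to doubling time, left 24 h at 37 °C in 5% CO2. Drug stocks in DMSO at 400-fold the top final concentration. Five 10-fold dilutions, 10−4 to 10−8 M, incubated 48 h. Growth read spectrophotometrically as net protein; GI50 taken as 50% reduction.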

[2] = tested on: UACC-257; assay: Antiproliferative activity against human UACC257 cells after 48 hrs; assay type: functional; details: UACC-257, 48 h; summary of the method: as §1
[3] = tested on: SK-MEL-5; assay: Antiproliferative activity against human SKMEL5 cells after 48 hrs; assay type: functional; details: SK-MEL-5, 48 h
Summary of the method: (§2)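 NCI 60-cell screen. Cells were grown in RPMI 1640 with 5% FBS and 2 mM L-glutamine, then plated at 5,000–40,000 cells/well according to doubling time and preincubated for 24 h at 37 °C in 5% CO2. Compounds were dissolved in DMSO at 400× the top final concentration and tested at five 10-fold dilutions from 10−4 to 10−8 M for 48 h. Growth was read spectrophotometrically; GI50 is 50% net protein reduction.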

[4] = tested on: OVCAR-3; assay: Antiproliferative activity against human OVCAR-3 cells after 48 hrs; assay type: functional; details: OVCAR-3, 48 h; summary of the method: as §2
[5] = tested on: SF-539; assay: Antiproliferative activity against human SF539 cells after 48 hrs; assay type: functional; details: SF-539, 48 h; summary of the method: as §2
[6] = tested on: SW-620; assay: Antiproliferative activity against human SW620 cells after 48 hrs; assay type: functional; details: SW-620, 48 h; summary of the method: as §1
[7] = tested on: NCI-H522; assay: Antiproliferative activity against human NCI-H522 cells after 48 hrs; assay type: functional; details: NCI-H522, 48 h; summary of the method: as §2
[8] = tested on: CCRF-CEM; assay: Antiproliferative activity against human CCRF-CEM cells after 48 hrs; assay type: functional; summary of the method: as §2
[9] = tested on: U-251; assay: Antiproliferative activity against human U251 cells after 48 hrs; assay type: functional; details: U-251, 48 h; summary of the method: as §1
[10] = tested on: MCF7; assay: Antiproliferative activity against human MCF7 cells after 48 hrs; assay type: functional, cell-based; details: MCF7, 48 h
[11] = tested on: SK-MEL-28; assay: Antiproliferative activity against human SKMEL28 cells after 48 hrs; assay type: functional; details: SK-MEL-28, 48 h; summary of the method: as §2
[12] = tested on: HOP-62; assay: Antiproliferative activity against human HOP62 cells after 48 hrs; assay type: functional; details: HOP-62, 48 h; summary of the method: as §2
[13] = tested on: ACHN; assay: Antiproliferative activity against human ACHN cells after 48 hrs; assay type: functional; summary of the method: as §2
[14] = tested on: KM12; assay: Antiproliferative activity against human KM12 cells after 48 hrs; assay type: functional; details: Homo sapiens, KM12, 48 h; summary of the method: as §2
[15] = tested on: HCC 2998; assay: Antiproliferative activity against human HCC2998 cells after 48 hrs; assay type: functional; details: HCC 2998, 48 h; summary of the method: as §2
[16] = tested on: K562; assay: Antiproliferative activity against human K562 cells after 48 hrs; assay type: functional; details: K562, 48 h; summary of the method: as §2
[17] = tested on: SNB-75; assay: Antiproliferative activity against human SNB75 cells after 48 hrs; assay type: functional; details: SNB-75, 48 h; summary of the method: as §2
[18] = tested on: DU-145; assay: Antiproliferative activity against human DU145 cells after 48 hrs; assay type: functional; details: DU-145, 48 h; summary of the method: as §2
[19] = tested on: A549; assay: Antiproliferative activity against human A549 cells after 48 hrs; assay type: functional; details: A549, 48 h; summary of the method: as §2
[20] = tested on: M14; assay: Antiproliferative activity against human M14 cells after 48 hrs; assay type: functional; details: M14, 48 h; summary of the method: as §2
[21] = tested on: MDA-MB-435; assay: Antiproliferative activity against human MDA-MB-435 cells after 48 hrs; assay type: functional; details: Homo sapiens, MDA-MB-435, 48 h; summary of the method: as §2
[22] = tested on: Hs-578T; assay: Antiproliferative activity against human HS578T cells after 48 hrs; assay type: functional; summary of the method: as §2
[23] = tested on: OVCAR-4; assay: Antiproliferative activity against human OVCAR4 cells after 48 hrs; assay type: functional; details: OVCAR-4, 48 h; summary of the method: as §2
[24] = tested on: LOX IMVI; assay: Antiproliferative activity against human LOXIMVI cells after 48 hrs; assay type: functional; summary of the method: as §2
[25] = tested on: SF-268; assay: Antiproliferative activity against human SF268 cells after 48 hrs; assay type: functional; details: SF-268, 48 h; summary of the method: as §2
[26] = tested on: SK-OV-3; assay: Antiproliferative activity against human SKOV3 cells after 48 hrs; assay type: functional; details: SK-OV-3, 48 h; summary of the method: as §2
[27] = tested on: PC-3; assay: Antiproliferative activity against human PC3 cells after 48 hrs; assay type: functional; details: PC-3, 48 h; summary of the method: as §2
[28] = tested on: SNB-19; assay: Antiproliferative activity against human SNB19 cells after 48 hrs; assay type: functional; details: SNB-19, 48 h; summary of the method: as §2
[29] = tested on: IGROV-1; assay: Antiproliferative activity against human IGROV1 cells after 48 hrs; assay type: functional; details: IGROV-1, 48 h; summary of the method: as §2
[30] = tested on: HT-29; assay: Antiproliferative activity against human HT29 cells after 48 hrs; assay type: functional; details: HT-29, 48 h; summary of the method: as §2
[31] = tested on: T47D; assay: Antiproliferative activity against human T47D cells after 48 hrs; assay type: functional; summary of the method: as §1
[32] = Antiproliferative activity against human […] cells after 48 hrs; assay type: functional; summary of the method: as §2
[33] = tested on: HOP-92; assay: Antiproliferative activity against human HOP92 cells after 48 hrs; assay type: functional; details: HOP-92, 48 h; summary of the method: as §2
[34] = read-out: Log LC50 (the source's name) (converted)

CCCCCCCCCCCCCCN[C@@H](CO)Cc1ccccc1 showed a GI50 [1] of 4.37 µM, an LC50 [1] greater than 100 µM and a TGI ([1]; read-out: Log TGI (converted)) of 21.4 µM. It also gave a GI50 [2] of 2090 nM, a CC50 [2, 34] of 17.8 µM and a TGI ([2]; read-out: Log TGI (converted)) of 4.79 µM. The GI50 [3] was 1780 nM, the CC50 [3, 34] was 6.03 µM and the TGI ([3]; read-out: Log TGI (converted)) was 3.24 µM. For the same molecule, the GI50 [4] was 1660 nM, the LC50 [4] was 5.5 µM and the TGI ([4]; read-out: Log TGI (converted)) was 3.02 µM. It also gave a GI50 [5] of 1700 nM, an LC50 [5] of 6.76 µM and a TGI ([5]; read-out: Log TGI (converted)) of 3.39 µM. The GI50 [6] was 2000 nM, the LC50 (concentration killing 50% of cells) [6] was 8.13 µM and the TGI ([6]; read-out: Log TGI (converted)) was 4.07 µM. The GI50 [7] was 2090 nM, the TGI ([7]; read-out: Log TGI (converted)) was 3.98 µM and the GI50 [8] was 1740 nM. For the same molecule, the CC50 [8, 34] was 7.76 µM, the TGI ([8]; read-out: Log TGI (converted)) was 3.72 µM and the GI50 [9] was 1740 nM. The TGI ([9]; read-out: Log TGI (converted)) was 3.24 µM, the GI50 [10] was 1740 nM and the LC50 [10] was 6.03 µM. The TGI ([10]; read-out: Log TGI (converted)) was 3.24 µM, the GI50 [11] was 1910 nM and the LC50 [11] was 6.31 µM. For the same molecule, the TGI ([11]; read-out: Log TGI (converted)) was 3.47 µM, the GI50 [12] was 1230 nM and the CC50 [12, 34] was 5.37 µM. The TGI ([12]; read-out: Log TGI (converted)) was 2570 nM, the GI50 [13] was 1700 nM and the CC50 [13, 34] was 5.89 µM. It also gave a TGI ([13]; read-out: Log TGI (converted)) of 3.16 µM, a GI50 [14] of 1860 nM and a CC50 [14, 34] of 6.17 µM. The TGI ([14]; read-out: Log TGI (converted)) was 3.39 µM, the GI50 [15] was 2240 nM and the CC50 [15, 34] was 6.17 µM. The TGI ([15]; read-out: Log TGI (converted)) was 3.72 µM, the GI50 [16] was 1820 nM and the LC50 [16] was 9.33 µM. The TGI ([16]; read-out: Log TGI (converted)) was 4.07 µM, the GI50 [17] was 2190 nM and the CC50 [17, 34] was 14.1 µM. It also gave a TGI ([17]; read-out: Log TGI (converted)) of 4.79 µM, a GI50 [18] of 1450 nM and a CC50 [18, 34] of 6.03 µM. The TGI ([18]; read-out: Log TGI (converted)) was 3.09 µM, the GI50 [19] was 2040 nM and the CC50 [19, 34] was 26.3 µM. For the same molecule, the TGI ([19]; read-out: Log TGI (converted)) was 4.68 µM, the GI50 [20] was 2240 nM and the LC50 [20] was 6.76 µM. The TGI ([20]; read-out: Log TGI (converted)) was 3.89 µM, the GI50 [21] was 1740 nM and the LC50 [21] was 5.62 µM. The TGI ([21]; read-out: Log TGI (converted)) was 3.16 µM, the GI50 [22] was 2400 nM and the LC50 [22] was 11 µM. The TGI ([22]; read-out: Log TGI (converted)) was 5.01 µM, the GI50 [23] was 1910 nM and the LC50 [23] was 6.31 µM. The TGI ([23]; read-out: Log TGI (converted)) was 3.47 µM, the GI50 [24] was 1580 nM and the LC50 [24] was 5.75 µM. The TGI ([24]; read-out: Log TGI (converted)) was 3.02 µM, the GI50 [25] was 1780 nM and the LC50 [25] was 7.08 µM. For the same molecule, the TGI ([25]; read-out: Log TGI (converted)) was 3.55 µM, the GI50 [26] was 2190 nM and the CC50 [26, 34] was 9.33 µM. It also gave a TGI ([26]; read-out: Log TGI (converted)) of 4.57 µM, a GI50 [27] of 1620 nM and an LC50 [27] of 5.62 µM. For the same molecule, the TGI ([27]; read-out: Log TGI (converted)) was 2820 nM, the GI50 [28] was 1700 nM and the CC50 [28, 34] was 5.89 µM. It also gave a TGI ([28]; read-out: Log TGI (converted)) of 3.16 µM, a GI50 [29] of 1910 nM and a TGI ([29]; read-out: Log TGI (converted)) of 3.72 µM. It also gave a GI50 [30] of 2040 nM, an LC50 [30] of 7.76 µM and a TGI ([30]; read-out: Log TGI (converted)) of 3.98 µM. The GI50 [31] was 1660 nM, the CC50 [31, 34] was 6.92 µM and the TGI ([31]; read-out: Log TGI (converted)) was 3.31 µM. The GI50 [32] was 4.68 µM, the LC50 [32] was 45.7 µM and the TGI ([32]; read-out: Log TGI (converted)) was 17 µM. It also gave a GI50 [33] of 1230 nM, an LC50 [33] of 6.46 µM and a TGI ([33]; read-out: Log TGI (converted)) of 2820 nM.
